Molecules are shown by their SMILES. The campaign covered roughly 330,000 compounds. About 1,100 (0.33%) were called active. The entries come from a sample that favours actives as a whole. Unmarked numbers belong to inactive results.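 The calls were made as follows: active = at 10 µM dose, activation of 40% or more, normalized to positive control; inactive = the rest.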

A short description of this assay: activators of apoptotic CHOP UPR arm, primary screen, cell-based, CHO-CHOP luciferase reporter, luminescence, uHTS (AID 449763).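 Also: 100% = tunicamycin at 10 µg/mL and 0% = DMSO alone.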 Conditions: at 10 µM, hits give high values, percent of tunicamycin response over DMSO baseline. The procedure, abridged:
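Dosing – one dose, 10 µM in 0.5% DMSO · System – CHO-CHOP cells, stable luciferase reporter of PERK-eIF2a-CHOP signalling · Input – 500 cells/well · Control set – tunicamycin 10 µg/mL final as positive, DMSO-only wells as negative · Timing – 6 h compound treatment, 37 °C · Measure – % activation vs tunicamycin · Technique – luminescence read with Steady-Glo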
Take `O=C(/C=C/c1cccs1)c1cc(Cl)ccc1OC(=O)N1CCOCC1`: the activation is 2.72%.

In the case of `CCOCCc1nn2c(=O)cc(CSCC(=O)Nc3cccc(C)c3C)nc2s1`, the activation was -1.45%.

Consider `O=C(NC1CCN(Cc2ccccc2)CC1)c1ccc(Oc2cc(Cl)cc(Cl)c2)o1`, for which the activation was 0.679%. Regarding `CCN(CC)C(=O)Cn1cc(S(=O)(=O)CC(=O)NCc2ccc3c(c2)OCO3)c2ccccc21`, the activation is -0.829%. On to `O=C1CC(c2cccc(Cl)c2)CC(O)=C1C=Nc1ccccc1` (stereo not drawn), for which the activation is 50% (active). As for `Cc1c(NC(=O)CSc2cccc3cccnc23)c(=O)n(-c2ccccc2)n1C`, the activation is 163% (active).

On to `CCOc1ccccc1C1CC(c2cccc(NS(C)(=O)=O)c2)=NN1C(=O)c1ccccc1` (stereo not drawn), for which the activation is 1.22%. For `CC1CCCC(C)N1C(=O)COC(=O)COc1ccccc1C#N` (stereo not drawn) the value was -1.4%; for `CC(C)CNS(=O)(=O)c1ccc(CCC(=O)NCc2ccc(Cl)cc2)cc1`, 0.956%. `Cc1cccc(-n2ncc(Cl)c(Cl)c2=O)c1`: the activation is 49.1% (active). For `COc1ccc(-c2cc(-c3ccc(N)cc3)nc(N)c2C#N)cc1OC`, the activation was -0.472%. As to `CCOC(=O)c1sc(NC(=O)CCN2CCOCC2)c(C(=O)OCC)c1C`, the activation was 43.2% (active).

Regarding `CCCC(c1nnnn1C(C)(C)C)N1CCN(Cc2ccccc2)CC1` (stereo not drawn), the activation is -1.39%. For `CC(=O)Nc1ccc(NC(=O)COC(=O)c2ccccc2C(=O)c2ccccc2)cc1` the value was 1.65%; for `C[C@H](C(=O)CC(=O)OC(C)(C)C)[C@H](O)c1ccc(C(F)(F)F)cc1`, 1.59%.

In the case of `CC(=O)Nc1ccc(Nc2nc3c(S(=O)(=O)c4ccc(C)c(C)c4)nnn3c3ccccc23)cc1`, the activation is 0.65%. As to `COc1ccccc1-n1c(SCC(=O)O)nc2sc3c(c2c1=O)CCC3`, the activation was 1.38%. The value for `CC(C)CCNC(=O)Cn1c(=O)oc2cc(S(=O)(=O)N3CC(C)CC(C)C3)ccc21` (stereo not drawn) was 0.0919%; that for `COCc1ccc(C(=O)N2CCc3c([nH]c4ccccc34)C2c2ccccn2)s1` (stereo not drawn) was -0.769%; that for `CCCC(=O)N1c2ccc(-c3csc(N)n3)cc2CC1C` (stereo not drawn) was 4.75%. Regarding `CSCCNCc1cn(-c2ccc(F)cc2F)nc1-c1ccccc1C`, the activation was -1.15%.

`COc1ccc(CNc2ncnc3ccccc23)cc1`: the activation is 5.16%. For `COC(=O)C1CCN(C(=O)COC(=O)c2cc(S(=O)(=O)N3CCOCC3)ccc2C)CC1`, the activation is 0.025%.

Take `Nc1ccccc1SC(C[N+](=O)[O-])c1ccccc1` (stereo not drawn): the activation is 181% (active). Consider `COc1ccc(NC(=O)C(CC(C)C)NC(=O)C2CCC(C)CC2)cc1` (stereo not drawn), for which the activation is 0.903%.

For `O=C1C=CC(=O)N1c1ccc(N2CCCCC2)cc1`, the activation is 44.6% (active). The value for `Cn1nccc1NC(=O)Nc1ccc(OC(F)(F)F)cc1` was 0.489%; that for `O=C(CSc1nc2ccccc2c(=O)n1CCCO)NC1CC1` was 1.02%.

For the origin of these results see PubChem BioAssay AID449763 (Sanford-Burnham Center for Chemical Genomics, 2010).
